Measured values taken from ChEMBL document CHEMBL4387708, “Enhancement of Benzothiazoles as Pteridine Reductase-1 Inhibitors for the Treatment of Trypanosomatidic Infections” (J Med Chem, 2019).
Calls of active or inactive are those of the source. The rule behind the calls is not given here.

Columns and labels:
Trypanosoma cruzi = experiment: Growth inhibition of trypomastigote form of Trypanosoma cruzi Y infected in human U2OS cells at 50 uM measured after 72 hrs by DRAQ5 DNA dye based confocal microscopic analysis relative to control; assay type: organism-based; details: for inhibition at 50 µM: Trypanosoma cruzi, Y, U2OS, read-out: GI; for growth inhibition (GI): trypanosoma cruzi, 50 µM
Leishmania infantum = experiment: Growth inhibition of luciferase expressing Leishmania infantum axenic amastigotes infected in human THP1 cells at 10 uM measured after 72 hrs by steady-glo luminescence assay relative to control; assay type: organism-based; details: for growth inhibition (GI): leishmania infantum, 72 h, 10 µM
Pteridine reductase 1 = target: T1, Pteridine reductase 1 (Leishmania major, UniProt Q01782); experiment: Inhibition of Leishmania major pteridine reductase 1 using di-hydrobiopterine as substrate in presence of NADPH
T1 sequence (Q01782 whole entry): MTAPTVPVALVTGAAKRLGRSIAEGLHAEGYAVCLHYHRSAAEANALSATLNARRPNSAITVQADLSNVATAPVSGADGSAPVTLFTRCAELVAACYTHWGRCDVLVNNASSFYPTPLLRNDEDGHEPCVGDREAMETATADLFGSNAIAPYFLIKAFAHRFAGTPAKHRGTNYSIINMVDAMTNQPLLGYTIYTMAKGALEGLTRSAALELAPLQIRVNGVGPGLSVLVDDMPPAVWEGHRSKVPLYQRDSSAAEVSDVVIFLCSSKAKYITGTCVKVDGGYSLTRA
In short: (§1)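 Photometric PTR1 assay with NADPH and dihydrobiopterin substrate. H₄B formation is coupled non-enzymatically to cytochrome c reduction, read as signal increase at 550 nm.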

[1] = Inhibition of N-terminal His-tagged Trypanosoma brucei pteridine reductase 1 using di-hydrobiopterine as substrate measured at 1 min interval for 50 mins in presence of NADPH; in short: as §1
Trypanosoma brucei [2] = experiment: Inhibition of N-terminal His-tagged Trypanosoma brucei pteridine reductase 1 at 50 uM using di-hydrobiopterine as substrate measured at 1 min interval for 50 mins in presence of NADPH relative to control; in short: as §1
[3] = target: T2, Pteridine reductase 1 (Leishmania major) (UniProt Q01782); experiment: Inhibition of Leishmania major pteridine reductase 1 at 50 uM using di-hydrobiopterine as substrate in presence of NADPH relative to control; in short: as §1
T2 sequence (whole entry): T1 sequence (Q01782 whole entry)

Trypanosoma brucei [4] = experiment: Growth inhibition of Trypanosoma brucei bloodstream forms at 10 uM measured after 72 hrs by resazurin-based fluorescence assay relative to control; assay type: organism-based; details: Trypanosoma brucei, read-out: GI
Trypanosoma brucei [5] = experiment: Inhibition of PTR1 in Trypanosoma brucei bloodstream forms assessed as potentiation of methotrexate-induced parasitic cell growth inhibition at 10 uM measured after 72 hrs by resazurin-based fluorescence assay (reference value: 19 +/- 6%)
In short: (§2)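 Bloodstream-form T. brucei resazurin assay: 72 h at 37 °C, 5% CO₂, then fluorescence at ex 540/em 620 nm. Benzothiazole was tested at 10 μM alone and with 4 μM methotrexate. The index is the combination's activity divided by the sum of the activities of 10 μM benzothiazole and 4 μM methotrexate given separately.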

Trypanosoma brucei [6] = experiment: Inhibition of PTR1 in Trypanosoma brucei bloodstream forms assessed as potentiation of methotrexate-induced parasitic cell growth inhibition by measuring potentiation index at 10 uM measured after 72 hrs by resazurin-based fluorescence assay relative to control (methotrexate); assay type: functional; in short: as §2
[7] = target: Voltage-gated inwardly rectifying potassium channel KCNH2 (Homo sapiens, UniProt Q12809); experiment: Displacement of Tracer Red from human ERG by fluorescence polarization assay
Voltage-gated inwardly rectifying potassium channel KCNH2, sequence (Q12809 whole entry): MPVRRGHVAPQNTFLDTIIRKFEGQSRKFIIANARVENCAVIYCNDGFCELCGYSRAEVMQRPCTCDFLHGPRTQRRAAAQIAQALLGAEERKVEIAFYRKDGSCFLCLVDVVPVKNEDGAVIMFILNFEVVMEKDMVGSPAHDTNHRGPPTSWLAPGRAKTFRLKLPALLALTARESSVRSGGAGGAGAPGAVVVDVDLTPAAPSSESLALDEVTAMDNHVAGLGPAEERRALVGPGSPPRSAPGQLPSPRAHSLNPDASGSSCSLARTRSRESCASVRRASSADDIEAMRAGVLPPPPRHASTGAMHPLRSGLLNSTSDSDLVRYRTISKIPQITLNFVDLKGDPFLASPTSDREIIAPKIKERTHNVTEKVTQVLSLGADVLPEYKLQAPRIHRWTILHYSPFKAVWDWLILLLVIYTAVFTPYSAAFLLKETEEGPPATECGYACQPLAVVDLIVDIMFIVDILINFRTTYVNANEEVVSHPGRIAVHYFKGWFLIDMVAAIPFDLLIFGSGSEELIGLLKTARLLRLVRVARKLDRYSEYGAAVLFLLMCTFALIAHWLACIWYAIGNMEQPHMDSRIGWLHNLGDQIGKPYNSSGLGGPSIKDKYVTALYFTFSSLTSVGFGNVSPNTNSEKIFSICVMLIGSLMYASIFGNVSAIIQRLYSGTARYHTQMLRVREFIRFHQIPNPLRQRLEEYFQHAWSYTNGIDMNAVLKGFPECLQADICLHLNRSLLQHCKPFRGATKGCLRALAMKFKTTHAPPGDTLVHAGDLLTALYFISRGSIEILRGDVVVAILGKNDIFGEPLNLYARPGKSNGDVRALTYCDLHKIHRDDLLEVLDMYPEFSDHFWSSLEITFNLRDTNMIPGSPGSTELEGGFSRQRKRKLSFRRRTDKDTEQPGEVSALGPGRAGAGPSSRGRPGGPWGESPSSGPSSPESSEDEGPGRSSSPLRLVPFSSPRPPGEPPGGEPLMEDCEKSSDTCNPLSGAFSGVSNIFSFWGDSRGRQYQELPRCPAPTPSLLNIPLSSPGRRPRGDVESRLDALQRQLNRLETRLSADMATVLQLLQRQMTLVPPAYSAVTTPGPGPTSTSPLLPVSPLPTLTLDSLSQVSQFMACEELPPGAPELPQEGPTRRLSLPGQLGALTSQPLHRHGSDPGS

Cytochrome P450 1A2 = target: T3, Cytochrome P450 1A2 (Homo sapiens, UniProt P05177); experiment: Inhibition of human CYP1A2 expressed in baculovirus infected insect cells using beetle D-luciferin as substrate preincubated for 30 mins followed by NADPH addition and measured after 30 mins by CYP450-Glo assay
T3 sequence (P05177 whole entry): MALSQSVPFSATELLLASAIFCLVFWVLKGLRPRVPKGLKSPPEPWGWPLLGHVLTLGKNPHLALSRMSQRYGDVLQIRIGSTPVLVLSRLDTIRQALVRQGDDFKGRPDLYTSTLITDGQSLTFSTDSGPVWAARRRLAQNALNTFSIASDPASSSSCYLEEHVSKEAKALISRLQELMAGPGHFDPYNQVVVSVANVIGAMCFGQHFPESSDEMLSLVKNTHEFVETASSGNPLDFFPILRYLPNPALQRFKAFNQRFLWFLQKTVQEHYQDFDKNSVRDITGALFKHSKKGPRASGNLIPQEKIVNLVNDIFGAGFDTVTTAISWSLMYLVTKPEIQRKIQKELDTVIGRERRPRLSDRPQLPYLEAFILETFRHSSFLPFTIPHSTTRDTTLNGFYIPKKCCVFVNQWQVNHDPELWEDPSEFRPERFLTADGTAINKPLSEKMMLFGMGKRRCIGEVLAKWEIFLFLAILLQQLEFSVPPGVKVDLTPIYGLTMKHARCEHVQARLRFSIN

Cytochrome P450 2C9 = Cytochrome P450 2C9 (Homo sapiens, UniProt P11712); experiment: Inhibition of human CYP2C9 expressed in baculovirus infected insect cells using beetle D-luciferin as substrate preincubated for 30 mins followed by NADPH addition and measured after 30 mins by CYP450-Glo assay
Cytochrome P450 2C9, sequence (P11712 whole entry): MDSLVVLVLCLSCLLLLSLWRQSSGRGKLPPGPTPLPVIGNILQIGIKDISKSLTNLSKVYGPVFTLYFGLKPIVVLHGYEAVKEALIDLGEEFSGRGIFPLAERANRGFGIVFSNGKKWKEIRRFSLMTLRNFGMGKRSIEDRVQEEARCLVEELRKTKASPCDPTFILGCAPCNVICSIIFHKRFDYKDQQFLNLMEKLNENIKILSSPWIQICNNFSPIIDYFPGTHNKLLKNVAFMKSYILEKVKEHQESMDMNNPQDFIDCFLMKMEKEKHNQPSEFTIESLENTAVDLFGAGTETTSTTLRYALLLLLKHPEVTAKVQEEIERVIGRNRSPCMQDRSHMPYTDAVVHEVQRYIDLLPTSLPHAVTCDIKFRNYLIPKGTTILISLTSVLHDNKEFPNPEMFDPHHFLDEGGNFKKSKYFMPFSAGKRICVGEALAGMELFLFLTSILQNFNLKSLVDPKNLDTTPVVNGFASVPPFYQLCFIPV

Cytochrome P450 2C19 = Cytochrome P450 2C19 (Homo sapiens, UniProt P33261); experiment: Inhibition of human CYP2C19 expressed in baculovirus infected insect cells using beetle D-luciferin as substrate preincubated for 30 mins followed by NADPH addition and measured after 30 mins by CYP450-Glo assay
Cytochrome P450 2C19, sequence (P33261 whole entry): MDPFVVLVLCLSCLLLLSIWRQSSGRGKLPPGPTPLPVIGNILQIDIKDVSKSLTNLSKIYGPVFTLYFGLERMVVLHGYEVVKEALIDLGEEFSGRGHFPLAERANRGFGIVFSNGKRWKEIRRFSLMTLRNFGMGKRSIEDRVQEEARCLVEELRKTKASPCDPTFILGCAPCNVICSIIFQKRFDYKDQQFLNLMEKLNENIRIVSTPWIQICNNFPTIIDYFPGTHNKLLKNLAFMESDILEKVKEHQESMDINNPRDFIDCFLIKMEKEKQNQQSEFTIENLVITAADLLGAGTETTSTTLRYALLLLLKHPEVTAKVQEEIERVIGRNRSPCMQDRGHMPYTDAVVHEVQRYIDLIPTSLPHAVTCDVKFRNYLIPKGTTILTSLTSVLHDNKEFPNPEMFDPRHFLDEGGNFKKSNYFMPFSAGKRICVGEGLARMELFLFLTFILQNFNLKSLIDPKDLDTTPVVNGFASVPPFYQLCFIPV

Cytochrome P450 2D6 = Cytochrome P450 2D6 (Homo sapiens, UniProt P10635); experiment: Inhibition of human CYP2D6 expressed in baculovirus infected insect cells using beetle D-luciferin as substrate preincubated for 30 mins followed by NADPH addition and measured after 30 mins by CYP450-Glo assay
Cytochrome P450 2D6, sequence (P10635 whole entry): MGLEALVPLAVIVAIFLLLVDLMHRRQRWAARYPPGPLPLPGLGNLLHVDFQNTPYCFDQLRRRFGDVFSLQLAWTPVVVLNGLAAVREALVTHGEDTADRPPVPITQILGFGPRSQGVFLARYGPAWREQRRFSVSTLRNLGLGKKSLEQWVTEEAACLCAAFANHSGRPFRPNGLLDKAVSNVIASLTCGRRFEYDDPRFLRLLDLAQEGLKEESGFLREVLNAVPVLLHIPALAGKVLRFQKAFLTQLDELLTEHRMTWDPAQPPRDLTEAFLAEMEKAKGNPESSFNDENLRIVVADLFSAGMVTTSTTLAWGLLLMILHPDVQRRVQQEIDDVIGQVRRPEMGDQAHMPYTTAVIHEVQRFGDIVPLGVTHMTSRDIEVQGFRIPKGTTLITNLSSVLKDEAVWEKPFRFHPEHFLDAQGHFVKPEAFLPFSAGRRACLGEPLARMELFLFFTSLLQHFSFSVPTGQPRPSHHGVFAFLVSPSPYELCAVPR

Cytochrome P450 3A4 = Cytochrome P450 3A4 (Homo sapiens, UniProt P08684); experiment: Inhibition of human CYP3A4 expressed in baculovirus infected insect cells using beetle D-luciferin as substrate preincubated for 30 mins followed by NADPH addition and measured after 30 mins by CYP450-Glo assay
Cytochrome P450 3A4, sequence (P08684 whole entry): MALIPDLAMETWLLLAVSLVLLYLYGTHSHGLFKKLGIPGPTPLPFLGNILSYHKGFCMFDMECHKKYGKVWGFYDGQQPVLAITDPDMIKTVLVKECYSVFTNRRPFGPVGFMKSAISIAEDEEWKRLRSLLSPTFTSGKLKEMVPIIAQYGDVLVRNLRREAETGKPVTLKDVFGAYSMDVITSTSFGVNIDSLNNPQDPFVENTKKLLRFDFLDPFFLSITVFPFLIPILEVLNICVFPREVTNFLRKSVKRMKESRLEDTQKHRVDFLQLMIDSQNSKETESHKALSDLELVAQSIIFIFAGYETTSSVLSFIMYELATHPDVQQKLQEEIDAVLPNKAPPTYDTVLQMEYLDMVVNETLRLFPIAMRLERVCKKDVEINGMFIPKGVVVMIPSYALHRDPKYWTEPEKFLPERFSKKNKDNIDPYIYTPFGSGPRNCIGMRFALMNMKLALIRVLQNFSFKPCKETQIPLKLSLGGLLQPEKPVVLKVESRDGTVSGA

[8] = Cytotoxicity against human A549 cells after 48 hrs by Celltiter-glo assay; assay type: cell-based
[9] = Cytotoxicity against human THP1 cells after 72 hrs by MTT assay; assay type: cell-based, THP-1; details: read-out: NOAEL
[10] = Cytotoxicity against human U2OS cells assessed as reduction in cell number; assay type: cell-based
[11] = Mitochondrial toxicity in human 786-O cells measured after 6 hrs by MitoTracker Red chloromethyl-X-rosamine based assay; assay type: cell-based, 786-0
[12] = Selectivity ratio of IC50 for Leishmania major pteridine reductase 1 to IC50 for N-terminal His-tagged Trypanosoma brucei pteridine reductase 1

Compound | inhibition at 50 µM (Trypanosoma cruzi) [%] | growth inhibition (GI) (Leishmania infantum) | IC50 (Pteridine reductase 1; read-out: IC50) [µM] | IC50 [1] [µM] | inhibition (Trypanosoma brucei [2]) [%] | inhibition [3] | inhibition at 10 µM (Trypanosoma brucei [4]) [%] | growth inhibition (GI) (Trypanosoma brucei [5]) [%] | Ratio (Trypanosoma brucei [6]) | IC50 [7] [µM] | IC50 (Cytochrome P450 1A2) [µM] | IC50 (Cytochrome P450 2C9) [µM] | IC50 (Cytochrome P450 2C19) [µM] | IC50 (Cytochrome P450 2D6) [µM] | IC50 (Cytochrome P450 3A4) [µM] | GI50 at 48 h [8] [µM] | MNTC at 72 h [9] [µM] | GI50 [10] [µM] | IC50 at 6 h [11] [µM] | Ratio IC50 [12] | other results
Nc1nc2ccc(SCc3ccc(Cl)c(Cl)c3)cc2s1 | 21.4 | Non-Toxic | 10 | 0.9 | > 60 | > 60% | 41 to 46 | 65 | 1.1 | > 25 | 10 to 25 | > 25 | < 10 | < 10 | < 10 | 10 to 25 | > 25 | > 25 | > 25 | 2 to 100 | 
Nc1nc2ccc(SCc3ccc(C(=O)NCc4ccccc4)cc3)cc2s1 | 19.2 | Non-Toxic | 30 | 0.5 | > 60 | > 60% | 26 to 33 | 80 | 1.6 | > 25 | > 25 | < 10 | < 10 | < 10 | < 10 | < 10 | 10 to 25 | > 25 | > 25 | 2 to 100 | 
Nc1nc2ccc(OCc3ccc(Cl)c(Cl)c3)cc2s1 | 7.24 | Non-Toxic |  | 3.4 | > 60 | inactive | 42 to 55 | 89 | 1.2 | > 25 | < 10 | > 25 | < 10 | 10 to 25 | < 10 | > 25 | > 25 | > 25 | > 25 | 2 to 100 | IC50 (Pteridine reductase 1): Not Active
N#Cc1ccc(CNC(=O)c2ccc3nc(N)sc3c2)cc1 |  | Non-Toxic | 73.3 | 42.9 | > 60 | > 60% | 8 |  |  | > 25 | > 25 | > 25 | > 25 | > 25 | > 25 | > 25 | > 25 | > 25 | > 25 | 2 to 100 | growth inhibition (GI) (Trypanosoma cruzi): Non-Toxic
COC(=O)c1ccc(CS(=O)(=O)c2ccc3nc(N)sc3c2)cc1 |  |  | 65.9 | > 100 | > 60 | > 60% | 14 |  |  | > 25 | > 25 | 10 to 25 | < 10 | < 10 | 10 to 25 | > 25 | > 25 | > 25 | > 25 | 2 to 100 | growth inhibition (GI) (Trypanosoma cruzi): Non-Toxic; inhibition at 10 µM (Leishmania infantum; Leishmania infantum, THP-1, 72 h, read-out: GI): 12%
